Autophagy mod – autophagy modulators in MEF cells, primary screen, imaging, high-content, MEF GFP-LC3. MEF GFP-LC3 puncta imaging; test concentration mostly 10 µM. calls only at 10 µM (by protocol). actives 0.98% (n = 190,000);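 active = percentage of spot-positive cells more than 3 SD above its plate mean, without a fluorescence outlier flag or 80% toxicity; inconclusive = no clear call, values can overlap the other calls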;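 note: spot-positive cell cutoff set from DMSO-treated cells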
Dynein cargo inh – inhibitors of GR-EGFP nuclear translocation, primary screen, dynein cargo transport inhibitor project, imaging, high-content, 3617.4 mouse cells. test concentration mostly 20 µM; stimulated with dexamethasone, 1 µM; hits give low values. z-score, hits read low. actives 0.47% (n = 220,000). AID 1381, 2008;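 active = plate z-score of nuclear minus cytoplasmic receptor signal below a set negative limit, without overly bright fluorescence or cell loss, cut at about -3.5 in these data, passing the limit was not always enough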;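 note: z-score of nuclear minus cytoplasmic ring GR-EGFP intensity difference per well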
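Buffer or medium: tet-free medium with charcoal-stripped serum / Also added: dexamethasone agonist, 1.0 µM final, for 30 min / Timing: induction 48 h, compound 1 h, agonist 30 min / Measured by: high-content fluorescence imaging after fixation / Read-out: nuclear-to-cytoplasmic GR-EGFP distribution per well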
ROMK mod – ROMK potassium channel modulators, primary screen, cell-based, thallium flux, MLSMR library; ATP-sensitive inward rectifier potassium channel 1 (Homo sapiens), P48048; Tet-inducible ROMK, thallium flux fluorescence; actives lie on both sides; B-score at 10 µM; actives 2% (n = 130,000); AID 1918, 2009;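 active = signal ratio slope over the read window, or its plate-corrected B-score, at least 3 SD from the plate mean, either direction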;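 note: B-score of the F/F0 ratio slope over 7 to 12 s after thallium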
Cl transport mod – KCC2 cotransporter modulators, thallium flux, primary screen, cell-based, HEK293 KCC2, FluoZin-2 fluorescence, MLSMR; Solute carrier family 12 member 5 (Homo sapiens), Q9H2X9; KCC2 cells, thallium flux FluoZin-2 fluorescence; B-score of Tl+ flux slope (higher = more flux/activation; lower = inhibition) at 10 µM; actives 2.2% (n = 190,000);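 active = thallium flux slope and its plate-corrected score both differing from the plate sample mean at a set confidence after two filtering rounds, in either direction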;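 note: slope of fluorescence scaled to starting intensity during 10 to 20 s after thallium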
Target sequence (Q9H2X9 whole entry, looked up): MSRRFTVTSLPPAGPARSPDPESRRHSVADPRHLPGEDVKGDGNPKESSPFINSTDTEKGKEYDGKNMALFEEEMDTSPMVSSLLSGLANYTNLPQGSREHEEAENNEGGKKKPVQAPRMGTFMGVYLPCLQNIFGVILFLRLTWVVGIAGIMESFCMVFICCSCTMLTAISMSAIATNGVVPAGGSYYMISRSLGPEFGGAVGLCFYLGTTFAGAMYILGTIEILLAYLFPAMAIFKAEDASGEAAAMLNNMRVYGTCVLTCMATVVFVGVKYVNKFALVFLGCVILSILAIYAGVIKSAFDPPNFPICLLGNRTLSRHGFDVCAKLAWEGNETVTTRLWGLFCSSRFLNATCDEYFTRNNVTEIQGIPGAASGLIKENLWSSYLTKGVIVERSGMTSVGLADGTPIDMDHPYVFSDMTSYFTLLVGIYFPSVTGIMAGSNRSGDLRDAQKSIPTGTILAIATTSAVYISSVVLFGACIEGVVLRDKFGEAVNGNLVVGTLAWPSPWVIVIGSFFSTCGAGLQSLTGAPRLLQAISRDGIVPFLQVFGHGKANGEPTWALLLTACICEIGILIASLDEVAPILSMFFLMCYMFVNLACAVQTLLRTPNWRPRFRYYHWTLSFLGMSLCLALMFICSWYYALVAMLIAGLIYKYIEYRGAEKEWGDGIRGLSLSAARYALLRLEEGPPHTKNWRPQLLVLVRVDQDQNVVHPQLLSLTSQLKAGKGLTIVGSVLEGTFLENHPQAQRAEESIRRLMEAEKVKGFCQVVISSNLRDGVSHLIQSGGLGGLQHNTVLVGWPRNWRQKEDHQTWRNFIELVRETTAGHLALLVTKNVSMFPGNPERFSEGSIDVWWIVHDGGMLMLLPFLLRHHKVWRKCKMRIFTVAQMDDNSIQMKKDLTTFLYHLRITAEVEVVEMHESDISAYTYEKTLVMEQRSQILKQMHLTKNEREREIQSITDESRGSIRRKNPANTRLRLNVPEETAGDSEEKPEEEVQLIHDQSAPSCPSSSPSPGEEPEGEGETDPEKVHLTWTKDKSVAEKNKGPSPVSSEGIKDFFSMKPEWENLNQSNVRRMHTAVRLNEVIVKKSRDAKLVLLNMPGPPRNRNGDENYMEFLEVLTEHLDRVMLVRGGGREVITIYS
DTT redox prof – compounds producing H2O2 with reducing agent – biochemical, NIH compound library profiling, artefact control for MLSCN library redox annotation, primary screen. DTT-dependent redox cycling H2O2, phenol red/HRP absorbance; 100% = 100 µM peroxide control, 0% = buffer. activation, % at 10 µM. actives 0.03% (n = 200,000);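 active = activation of at least 50% relative to the plate's high and low controls in the primary single-dose screen; inactive = activation below 50%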;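 note: compound incubated with DTT at 0.8 mM final as the reducing agent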
KCC2 sec1 – KCC2 modulators in sodium-free buffer, confirmation, cell-based, HEK293 KCC2, thallium flux, secondary assay; shares compounds with Cl transport mod; FluoZin2 fluorescence; hits give high values; normalised thallium flux (F/F0 slope) at 10 µM; actives 15% (n = 3,700); AID 1713, 2009;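 active = thallium flux slope above the same plate's solvent-only control mean plus 3 SD; inconclusive = the two replicate wells disagree; inactive = no significant difference from solvent-only control wells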
KCC2 bumet counter – thallium flux persisting under bumetanide in KCC2 cells, confirmation, counter-screen for KCC2 modulator project, cell-based, HEK293 KCC2, FluoZin2, secondary assay 3; shares compounds with Cl transport mod; HEK293-KCC2 + bumetanide/ouabain; hits give high values; normalized thallium flux at 10 µM; actives 49% (n = 3,700); AID 1714, 2009;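 active = thallium entry rate above the same plate's blocked-transporter control wells by more than 3 SD; inconclusive = the two repeat wells disagree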;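 note: raw slope of fluorescence over initial fluorescence between 10 and 20 s after thallium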
KCC2 secondary2 – KCC2 modulators without ouabain present, confirmation, cell-based, HEK293 KCC2, thallium flux, FluoZin2, secondary assay 2. shares compounds with Cl transport mod. thallium flux FluoZin2 fluorescence; actives lie on both sides; F/F0 rise rate, 10–20 s post-thallium. normalized thallium flux at 10 µM. actives 23% (n = 3,700). AID 1715, 2009;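 active = thallium flux slope more than 3 SD above or below the plate's solvent-only control mean, mostly below; inconclusive = the two repeat wells disagreed; inactive = no significant shift from solvent-only controls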;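 note: raw slope with 0.1% DMSO as baseline and bumetanide as block control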
HEK counter1 – thallium flux modulation in parental HEK cells, confirmation, counter-screen for KCC2 modulator project, cell-based, counterscreen 1; shares compounds with Cl transport mod; HEK293 parental cells, thallium flux FluoZin2, ouabain; baseline-ratio fluorescence slope, 10–20 s after thallium; thallium flux rate (normalised fluorescence) at 10 µM; actives 46% (n = 3,700); AID 1716, 2009;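 active = thallium flux rate significantly above the same plate's solvent-only control wells, beyond their mean plus 3 SD; inconclusive = the two replicate wells gave conflicting results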
KCC2 ouabain – KCC2 inhibitors and activators, ouabain retest, confirmation, HEK-KCC2 cells; HEK293-KCC2, thallium flux FluoZin2 fluorescence; bidirectional: low = inhibitor, high = activator; AID 1717, 2009; raw Tl+ flux slope (below DMSO = inhibition, above = activation) at 10 µM; actives 48% (n = 3,700); shares compounds with Cl transport mod;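 active = thallium flux slope beyond 3 SD from same-plate DMSO control mean in most replicates, usually higher, sometimes lower; inconclusive = repeat tests gave conflicting results; inactive = no significant difference from controls in most replicates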;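 note: slope of initial-normalized fluorescence between seconds 10 and 20 after thallium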
HEK293 Tl flux2 – native HEK Tl+ uptake effects, second counter-screen – HEK cells, counterscreen 2, counter-screen for KCC2 modulator project, confirmation; thallium flux slope at 10 µM; actives 33% (n = 3,700); HEK293 parental, thallium flux FluoZin-2 fluorescence slope; shares compounds with Cl transport mod; AID 1718, 2009;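 active = thallium flux slope above the same plate's solvent-control mean plus 3 SD in both duplicate wells; inconclusive = duplicate wells that disagreed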;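 note: run without ouabain in cells lacking the KCC2 cotransporter; slope of fluorescence scaled to its starting value between 10 and 20 s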
* = called active by the depositor; i = inactive; u = inconclusive; x = not tested or not shown; + = active, no number. This is a sample that favours compounds with a hit; in the whole collection about 4.1% have one here.

SMILES	Autophagy mod	Dynein cargo inh	ROMK mod	Cl transport mod	DTT redox prof	KCC2 sec1	KCC2 bumet counter	KCC2 secondary2	HEK counter1	KCC2 ouabain	HEK293 Tl flux2
COc1cc(C(C[N+](=O)[O-])c2c(-c3ccccc3)cc3ccccn23)cc(OC)c1OC (stereo unspecified)	i	-2.9	-1.4	-0.0097	0	x	x	x	x	x	x
O=c1[nH]c(CSc2nc3ccccc3s2)nc2cc(Cl)ccc12	x	-1.2	0.56	6.2*	x	0.011	0.014*	0.033	u	u	0.011
O=C(NC(=S)Nc1ccc(CN2CCOCC2)cc1)c1ccc(-c2ccc(Br)cc2)o1	x	-0.19	x	5.3*	x	0.0096	0.0063	0.033	0.018*	u	0.011
Cn1nnnc1SCC1=C(C(=O)O)N2C(=O)C(NC(=O)C3CC3c3ccccc3)C2SC1 (stereo unspecified)	i	-0.4	-1.1	-5.4*	-1	0.0078	0.005	0.029	u	0.019	0.011
Cc1ccc(-c2nn(Cc3ccccc3)cc2/C=C/C(=O)O)cc1	i	0.46	x	-4.5*	0	0.0095	0.0063	0.025*	0.0082	0.013*	0.012
O=C(C[n+]1ccc(/C=N/O)cc1)NC1CCCCC1	i	-0.097	-0.034	0.38	-1	x	x	x	x	x	x
CCOc1ccc2nc(NC(=S)N(C)C)sc2c1	+	-2.1	-0.45	x	0	0.018*	0.13*	0.033	0.047*	0.057*	0.02*
C[C@@H](C(=O)Nc1nc(-c2ccccn2)cs1)N1C(=O)C2CCCCC2C1=O (stereo partly specified)	i	-0.48	-0.1	0.0087	0	x	x	x	x	x	x
COc1cc(OC)cc(C2=NC3(CCC(C)CC3)NC2=S)c1 (stereo unspecified)	i	0.33	-2.7	18*	0	0.012	0.019*	0.035	0.025*	u	0.011
COc1ccc(NC(=S)NC(=O)/C=C/c2ccco2)cc1	i	-0.045	1.2	4.4*	-1	0.01	0.016*	0.037	u	u	0.012
O=C(c1ccc2ccccc2c1)N1CCN(c2ccc(O)cc2)CC1	i	-1.2	x	-3.7*	1	0.01	0.0062	0.033	0.0082	0.019	0.012
